In ChEMBL document CHEMBL4196059, “Design, synthesis, and biological evaluation of stable β6.3-Helices: Discovery of non-hemolytic antibacterial peptides” (Eur J Med Chem, 2018):
The source made the active and inactive calls. The calls are words filed in the database; no cut-off is given here.

Columns and labels:
Lipid bilayer [1] = assay: Binding affinity to POPC vesicles by surface plasmon resonance spectroscopy
Method in brief: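 SPR on a dextran chip carrying immobilized POPC liposomes, with running buffer of 10 mM HEPES and 100 mM KCl at pH 7.4. Peptides in PBS were flowed at 25 μL/min at 10–1000 μM, with reference-subtracted response units. KD and Rmax were fitted from maximum response versus concentration. Regeneration used 20 mM CHAPS followed by fresh liposomes.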

Pseudomonas aeruginosa = assay: Growth inhibition of Pseudomonas aeruginosa ATCC 27853 at 32 ug/ml after 18 hrs; format: functional; details: ATCC 27853, 18 h, read-out: GI
Method in brief: (§1)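 Mid-log cultures were prepared as above and seeded at 5×10^5 CFU/mL with compound at a final 32 μg/mL, then held static at 37 °C for 18 h. Growth was read as OD600. Percent inhibition was calculated against media-only and bacteria-only controls on the same plate.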

[2] = Hemolytic activity against human RBC at 12.5 uM after 1 hr by Drabkin's assay relative to control; format: ADME, cell-based, Erythrocyte; details: human red blood cells (erythrocytes), read-out: Activity
[3] = Induction of pore formation in DOPC vesicles at 20 uM after 3 mins by carboxyfluorescein dye leakage assay
Staphylococcus aureus [4] = assay: Growth inhibition of methicillin-resistant Staphylococcus aureus ATCC 43300 at 32 ug/ml after 18 hrs; format: functional; details: ATCC 43300, 18 h, read-out: GI
Method in brief: (§2)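 Mid-log cultures in cation-adjusted Mueller Hinton broth were added at 5×10^5 CFU/mL to wells at a final compound concentration of 32 μg/mL. Plates stood at 37 °C for 18 h. Growth was read by OD600, and % inhibition was computed against media-only and untreated-bacteria controls.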

Cryptococcus neoformans = assay: Growth inhibition of Cryptococcus neoformans H99 ATCC 208821 at 32 ug/ml after 24 hrs by resazurin dye-based microspectrophotometric assay; format: functional; details: var. grubii H99 ATCC 208821, 24 h, read-out: GI
Method in brief: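 Yeasts were grown 3 days on YPD agar at 30 °C, suspended from five colonies and diluted in YNB broth to a final 2.5×10^3 CFU/mL. Compound at a final 32 μg/mL; incubated 24 h at 35 °C without shaking. C. albicans was read at OD530. C. neoformans was read as OD600–570 after resazurin (0.001% final) and a further 2 h at 35 °C. Fluconazole was the standard.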

Escherichia coli [5] = assay: Growth inhibition of Escherichia coli ATCC 25922 at 32 ug/ml after 18 hrs; format: functional; details: ATCC 25922, 18 h, read-out: GI; method in brief: as §1
[6] = Hemolytic activity against human RBC at 1.56 uM after 1 hr by Drabkin's assay relative to control; format: ADME, cell-based, Erythrocyte; details: human red blood cells (erythrocytes), read-out: Activity
[7] = Hemolytic activity against human RBC at 25 uM after 1 hr by Drabkin's assay relative to control; format: ADME, cell-based, Erythrocyte; details: human red blood cells (erythrocytes), read-out: Activity
Candida albicans = assay: Growth inhibition of Candida albicans ATCC 90028 at 32 ug/ml after 24 hrs by OD530 light-scattering microspectrophotometric method; details: ATCC 90028, 24 h, read-out: GI
[8] = Hemolytic activity against human RBC at 0.78 uM after 1 hr by Drabkin's assay relative to control; format: ADME, cell-based, Erythrocyte; details: human red blood cells (erythrocytes), read-out: Activity
Klebsiella pneumoniae [9] = assay: Growth inhibition of multidrug-resistant Klebsiella pneumoniae ATCC 700603 at 32 ug/ml after 18 hrs; format: functional; details: ATCC 700603, 18 h, read-out: GI; method in brief: as §2
[10] = Hemolytic activity against human RBC at 50 uM after 1 hr by Drabkin's assay relative to control; format: ADME, cell-based, Erythrocyte; details: human red blood cells (erythrocytes), read-out: Activity
Lipid bilayer [11] = assay: Induction of pore formation in POPC vesicles at 20 to 100 uM after 3 mins by carboxyfluorescein dye leakage assay
Acinetobacter baumannii [12] = assay: Growth inhibition of Acinetobacter baumannii ATCC 19606 at 32 ug/ml after 18 hrs; format: functional; details: ATCC 19606 = CIP 70.34 = JCM 6841, 18 h, read-out: GI; method in brief: as §1
[13] = Hemolytic activity against human RBC at 6.25 uM after 1 hr by Drabkin's assay relative to control; format: ADME, cell-based, Erythrocyte; details: human red blood cells (erythrocytes), read-out: Activity
[14] = Hemolytic activity against human RBC at 0.39 uM after 1 hr by Drabkin's assay relative to control; format: ADME, cell-based, Erythrocyte; details: human red blood cells (erythrocytes), read-out: Activity
[15] = Hemolytic activity against human RBC at 3.125 uM after 1 hr by Drabkin's assay relative to control; format: ADME, cell-based, Erythrocyte; details: human red blood cells (erythrocytes), read-out: Activity
Erythrocyte = assay: Hemolytic activity against human RBC after 1 hr by Drabkin's assay; format: ADME, cell-based
Acinetobacter baumannii [16] = assay: Antibacterial activity against Acinetobacter baumannii ATCC 19606 after 18 hrs by non-binding surface 96-well plate-based method; format: functional
Method in brief: (§3)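 Strains grown in cation-adjusted Mueller Hinton broth at 37 °C for 12 h, diluted 40-fold and regrown 1.5–3 h to mid-log. Inoculum was 5×10^5 CFU/mL in 12-point dose response, in non-binding surface or polystyrene plates, in duplicate. Plates stood at 37 °C for 18 h. MIC was read by OD600.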

Escherichia coli [17] = assay: Antibacterial activity against Escherichia coli ATCC 25922 after 18 hrs by polystyrene 96-well plate-based method; format: functional; method in brief: as §3
Staphylococcus aureus [18] = assay: Antibacterial activity against methicillin-resistant Staphylococcus aureus ATCC 43300 after 18 hrs by non-binding surface 96-well plate-based method; format: functional; method in brief: as §3
Acinetobacter baumannii [19] = assay: Antibacterial activity against Acinetobacter baumannii ATCC 19606 after 18 hrs by polystyrene 96-well plate-based method; format: functional
Method in brief: (§4)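 Cultured in cation-adjusted Mueller Hinton broth at 37 °C for 12 h, diluted 40-fold and grown 1.5–3 h to mid-log. Seeded at 5×10^5 CFU/mL over a 12-point dose response in non-binding surface and polystyrene 96-well plates, duplicates (n=2). Incubated static at 37 °C for 18 h. MIC read from OD600 light scattering; colistin and vancomycin as standards.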

Staphylococcus aureus [20] = assay: Antibacterial activity against methicillin-resistant Staphylococcus aureus ATCC 43300 after 18 hrs by polystyrene 96-well plate-based method; format: functional; method in brief: as §3
Klebsiella pneumoniae [21] = assay: Antibacterial activity against multidrug-resistant Klebsiella pneumoniae ATCC 700603 after 18 hrs by polystyrene 96-well plate-based method; format: functional; method in brief: as §3
Escherichia coli [22] = assay: Antibacterial activity against Escherichia coli ATCC 25922 after 18 hrs by non-binding surface 96-well plate-based method; format: functional; method in brief: as §4
Klebsiella pneumoniae [23] = assay: Antibacterial activity against multidrug-resistant Klebsiella pneumoniae ATCC 700603 after 18 hrs by non-binding surface 96-well plate-based method; format: functional; method in brief: as §3
[24] = ATCC 19606 = CIP 70.34 = JCM 6841
[25] = ATCC 19606 = CIP 70.34 = JCM 6841, 18 h

Q: For O=C(NCCO)[C@@H]1CCCN1C(=O)N1CCCN1C(=O)[C@@H]1CCCN1C(=O)N1CCCN1C(=O)[C@@H]1CCCN1C(=O)N1CCCN1C(=O)[C@@H]1CCCN1C(=O)N1CCCN1C(=O)[C@@H]1CCCN1C(=O)N1CCCN1C(=O)[C@@H]1CCCN1C(=O)N1CCCN1C(=O)[C@@H]1CCCN1C(=O)N1CCCN1C(=O)[C@@H]1CCCN1C(=O)N1CCCN1C(=O)OCc1ccccc1, which Kd (Lipid bilayer [1]) is on record?
A: Its Kd is 373 µM.

Q: And the Rmax (Lipid bilayer [1])?
A: The Rmax was 601.

Q: And the inhibition of growth at 32 µg/mL (Pseudomonas aeruginosa)?
A: The inhibition of growth at 32 µg/mL was -2.74%.

Q: And the hemolysis at 1 h, 12.5 µM [2]?
A: The hemolysis at 1 h, 12.5 µM was -0.04%.

Q: What about the Activity [3] of the same compound?
A: Its Activity is 13%.

Q: And the inhibition of growth at 32 µg/mL (Staphylococcus aureus [4])?
A: Its inhibition of growth at 32 µg/mL is 11.8%.

Q: What about the inhibition of growth at 32 µg/mL (Cryptococcus neoformans) of the same compound?
A: The inhibition of growth at 32 µg/mL was -4.06%.

Q: And the inhibition of growth at 32 µg/mL (Escherichia coli [5])?
A: Its inhibition of growth at 32 µg/mL is 11.3%.

Q: What about the hemolysis at 1 h, 1.56 µM [6] of the same compound?
A: Its hemolysis at 1 h, 1.56 µM is 0.02%.

Q: What about the hemolysis at 1 h, 25 µM [7] of the same compound?
A: Its hemolysis at 1 h, 25 µM is -0.04%.

Q: What about the inhibition of growth at 32 µg/mL (Candida albicans) of the same compound?
A: The inhibition of growth at 32 µg/mL was 4.99%.

Q: What about the hemolysis at 1 h, 0.78 µM [8] of the same compound?
A: The hemolysis at 1 h, 0.78 µM was 0.15%.

Q: What about the inhibition of growth at 32 µg/mL (Klebsiella pneumoniae [9]) of the same compound?
A: Its inhibition of growth at 32 µg/mL is 11.3%.

Q: What about the hemolysis at 1 h, 50 µM [10] of the same compound?
A: Its hemolysis at 1 h, 50 µM is -0.04%.

Q: What about the Activity (Lipid bilayer [11]) of the same compound?
A: The Activity was “inactive”.

Q: And the inhibition of growth at 32 µg/mL (Acinetobacter baumannii [12])?
A: The inhibition of growth at 32 µg/mL was 36.2%.

Q: And the hemolysis at 1 h, 6.25 µM [13]?
A: Its hemolysis at 1 h, 6.25 µM is -0.11%.

Q: What about the hemolysis at 1 h, 0.39 µM [14] of the same compound?
A: The hemolysis at 1 h, 0.39 µM was -0.04%.

Q: What about the hemolysis at 1 h, 3.125 µM [15] of the same compound?
A: The hemolysis at 1 h, 3.125 µM was 0.15%.

Q: And the Activity (Erythrocyte)?
A: The Activity was “Dose-dependent effect”.

Q: Which MIC (Acinetobacter baumannii [16]; [24]) does the source give for COLISTIN here?
A: The MIC was 0.06 to 0.125 µg/mL.

Q: What about the MIC (Escherichia coli [17]) of the same compound?
A: Its MIC is 0.125 µg/mL.

Q: And the MIC (Staphylococcus aureus [18])?
A: Its MIC is over 32 µg/mL.

Q: What about the MIC (Acinetobacter baumannii [19]; [24]) of the same compound?
A: Its MIC is 1 µg/mL.

Q: What about the MIC (Staphylococcus aureus [20]) of the same compound?
A: The MIC was over 32 µg/mL.

Q: And the MIC (Klebsiella pneumoniae [21])?
A: Its MIC is 0.25 µg/mL.

Q: And the MIC (Escherichia coli [22])?
A: The MIC was 0.016 µg/mL.

Q: What about the MIC (Klebsiella pneumoniae [23]) of the same compound?
A: Its MIC is 0.06 µg/mL.

Q: With CN[C@H](CC(C)C)C(=O)N[C@H]1C(=O)N[C@@H](CC(N)=O)C(=O)N[C@H]2C(=O)N[C@H]3C(=O)N[C@H](C(=O)N[C@H](C(=O)O)c4cc(O)cc(O)c4-c4cc3ccc4O)[C@H](O)c3ccc(c(Cl)c3)Oc3cc2cc(c3O[C@@H]2O[C@H](CO)[C@@H](O)[C@H](O)[C@H]2O[C@H]2C[C@](C)(N)[C@H](O)[C@H](C)O2)Oc2ccc(cc2Cl)[C@H]1O [VANCOMYCIN] as the compound, how does the MIC (Acinetobacter baumannii [16]; [25]) read?
A: The MIC was over 32 µg/mL.

Q: And the MIC (Escherichia coli [17]; ATCC 25922, 18 h)?
A: Its MIC is over 32 µg/mL.

Q: And the MIC (Acinetobacter baumannii [19]; [25])?
A: Its MIC is over 32 µg/mL.

Q: And the MIC (Klebsiella pneumoniae [21]; ATCC 700603, 18 h)?
A: Its MIC is over 32 µg/mL.

Q: What about the MIC (Escherichia coli [22]; ATCC 25922, 18 h) of the same compound?
A: Its MIC is over 32 µg/mL.

Q: And the MIC (Klebsiella pneumoniae [23]; ATCC 700603, 18 h)?
A: The MIC was over 32 µg/mL.
